{"source": "paper PMC9283309", "about": "(Journal of medicinal chemistry, 2022)", "key": {"[1]": {"conditions": "co-administered i.m. with ovalbumin (OVA); cited from earlier work"}, "[2]": {"system": "murine melanoma (B16-OVA)", "conditions": "combination with checkpoint inhibitor anti-PD-L1, diprovocim/OVA i.m.; cited from earlier work"}, "[3]": {"system": "adaptive immune response (CD4- and CD-8 dependent responses)", "test": "In vivo adjuvant activity on co-administration with OVA", "parameters": "species or system C57BL/6J mice", "conditions": "i.m. with OVA, 10 mg/kg"}, "[4]": {"system": "OVA-specific IgG, IgG1, IgG2b", "test": "Antibody response assay: serum OVA-specific IgG, IgG1, IgG2b by ELISA", "format": "in vivo, C57BL/6J mice", "conditions": "14 days after a single immunization, i.m. with OVA, 10 mg/kg", "procedure,_shortened": "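Female 8-week C57BL/6J mice (ca. 20 g) injected i.m. on day 0 with 100 μg OVA (5 mg/kg) plus 200 μg (10 mg/kg) test compound in DMSO:Tween 80:saline (1:1:8); serum taken day 14. ELISA: plates coated with 5 μg/mL OVA overnight at 4 °C, blocked 1% BSA 1 h, serum (diluted in 1% BSA) 2 h, HRP anti-mouse IgG/IgG1/IgG2b 1 h RT, TMB, A450.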"}, "mTLR1/TLR2": {"biological_target": "mTLR1/TLR2 (Mus musculus, UniProt Q9EPQ1+Q9QUN7)", "sequence (Q9EPQ1 26-795)": "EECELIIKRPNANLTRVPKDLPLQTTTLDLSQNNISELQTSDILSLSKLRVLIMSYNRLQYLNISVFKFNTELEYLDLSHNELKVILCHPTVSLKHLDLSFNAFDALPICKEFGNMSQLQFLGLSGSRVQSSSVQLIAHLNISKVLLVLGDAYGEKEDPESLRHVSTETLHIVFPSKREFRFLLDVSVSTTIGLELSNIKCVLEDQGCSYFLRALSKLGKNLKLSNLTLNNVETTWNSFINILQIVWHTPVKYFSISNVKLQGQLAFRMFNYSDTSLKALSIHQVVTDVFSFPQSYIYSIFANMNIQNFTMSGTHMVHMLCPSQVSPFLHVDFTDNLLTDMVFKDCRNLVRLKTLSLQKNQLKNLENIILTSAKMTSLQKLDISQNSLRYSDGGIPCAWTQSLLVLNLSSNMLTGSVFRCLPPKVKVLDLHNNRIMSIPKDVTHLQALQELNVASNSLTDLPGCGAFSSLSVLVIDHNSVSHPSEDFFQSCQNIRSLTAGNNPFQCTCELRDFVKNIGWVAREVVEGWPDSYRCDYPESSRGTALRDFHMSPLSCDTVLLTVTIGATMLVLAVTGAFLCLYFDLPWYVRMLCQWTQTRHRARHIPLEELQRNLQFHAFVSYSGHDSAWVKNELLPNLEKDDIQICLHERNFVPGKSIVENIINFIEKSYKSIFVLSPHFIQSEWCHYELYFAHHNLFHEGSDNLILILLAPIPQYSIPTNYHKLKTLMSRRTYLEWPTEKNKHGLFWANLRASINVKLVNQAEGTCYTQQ", "sequence (Q9QUN7 25-784)": "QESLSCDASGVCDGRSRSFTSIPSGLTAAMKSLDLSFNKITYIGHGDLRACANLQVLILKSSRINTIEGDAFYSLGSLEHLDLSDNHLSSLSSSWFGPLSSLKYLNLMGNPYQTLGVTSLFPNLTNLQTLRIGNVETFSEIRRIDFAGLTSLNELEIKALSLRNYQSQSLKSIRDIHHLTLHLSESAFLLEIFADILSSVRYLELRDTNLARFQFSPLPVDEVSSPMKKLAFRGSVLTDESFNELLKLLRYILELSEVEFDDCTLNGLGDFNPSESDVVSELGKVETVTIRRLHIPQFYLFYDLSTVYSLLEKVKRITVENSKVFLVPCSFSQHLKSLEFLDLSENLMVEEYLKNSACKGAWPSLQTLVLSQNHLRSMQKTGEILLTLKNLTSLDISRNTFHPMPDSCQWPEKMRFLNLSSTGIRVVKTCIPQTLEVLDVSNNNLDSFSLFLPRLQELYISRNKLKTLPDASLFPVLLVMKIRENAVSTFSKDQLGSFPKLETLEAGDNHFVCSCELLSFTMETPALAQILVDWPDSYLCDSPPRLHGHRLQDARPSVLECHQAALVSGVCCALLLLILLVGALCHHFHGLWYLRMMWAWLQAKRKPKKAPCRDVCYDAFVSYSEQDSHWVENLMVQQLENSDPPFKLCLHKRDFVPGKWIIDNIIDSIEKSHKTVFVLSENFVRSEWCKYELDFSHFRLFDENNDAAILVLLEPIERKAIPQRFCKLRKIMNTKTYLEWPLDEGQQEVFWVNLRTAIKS", "format": "cell-based, mouse (C57BL/6J)", "conditions": "mouse macrophages; for murine efficacy/activity in words: compared with diprovocim-1"}, "hTLR1/TLR2": {"biological_target": "hTLR1/TLR2 (Homo sapiens, UniProt O60603+Q15399)", "sequence (Q15399 25-786)": "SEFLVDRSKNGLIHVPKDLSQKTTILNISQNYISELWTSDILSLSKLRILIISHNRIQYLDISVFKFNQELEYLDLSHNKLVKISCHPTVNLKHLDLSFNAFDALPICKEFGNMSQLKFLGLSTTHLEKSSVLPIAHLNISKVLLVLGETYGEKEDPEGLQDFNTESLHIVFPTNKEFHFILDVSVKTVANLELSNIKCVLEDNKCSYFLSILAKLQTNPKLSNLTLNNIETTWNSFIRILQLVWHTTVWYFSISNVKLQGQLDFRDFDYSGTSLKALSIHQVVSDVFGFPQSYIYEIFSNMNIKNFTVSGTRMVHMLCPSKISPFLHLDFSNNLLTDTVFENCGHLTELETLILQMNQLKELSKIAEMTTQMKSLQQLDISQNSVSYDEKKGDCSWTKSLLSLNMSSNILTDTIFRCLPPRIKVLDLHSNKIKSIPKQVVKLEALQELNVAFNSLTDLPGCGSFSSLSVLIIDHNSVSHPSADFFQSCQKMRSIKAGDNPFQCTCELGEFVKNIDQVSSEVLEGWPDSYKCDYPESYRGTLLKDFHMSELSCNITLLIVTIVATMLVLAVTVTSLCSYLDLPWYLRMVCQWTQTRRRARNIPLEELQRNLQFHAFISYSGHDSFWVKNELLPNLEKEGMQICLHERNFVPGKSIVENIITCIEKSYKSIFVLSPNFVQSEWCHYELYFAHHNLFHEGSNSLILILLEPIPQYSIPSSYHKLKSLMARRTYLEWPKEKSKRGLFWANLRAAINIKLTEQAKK", "sequence (O60603 21-784)": "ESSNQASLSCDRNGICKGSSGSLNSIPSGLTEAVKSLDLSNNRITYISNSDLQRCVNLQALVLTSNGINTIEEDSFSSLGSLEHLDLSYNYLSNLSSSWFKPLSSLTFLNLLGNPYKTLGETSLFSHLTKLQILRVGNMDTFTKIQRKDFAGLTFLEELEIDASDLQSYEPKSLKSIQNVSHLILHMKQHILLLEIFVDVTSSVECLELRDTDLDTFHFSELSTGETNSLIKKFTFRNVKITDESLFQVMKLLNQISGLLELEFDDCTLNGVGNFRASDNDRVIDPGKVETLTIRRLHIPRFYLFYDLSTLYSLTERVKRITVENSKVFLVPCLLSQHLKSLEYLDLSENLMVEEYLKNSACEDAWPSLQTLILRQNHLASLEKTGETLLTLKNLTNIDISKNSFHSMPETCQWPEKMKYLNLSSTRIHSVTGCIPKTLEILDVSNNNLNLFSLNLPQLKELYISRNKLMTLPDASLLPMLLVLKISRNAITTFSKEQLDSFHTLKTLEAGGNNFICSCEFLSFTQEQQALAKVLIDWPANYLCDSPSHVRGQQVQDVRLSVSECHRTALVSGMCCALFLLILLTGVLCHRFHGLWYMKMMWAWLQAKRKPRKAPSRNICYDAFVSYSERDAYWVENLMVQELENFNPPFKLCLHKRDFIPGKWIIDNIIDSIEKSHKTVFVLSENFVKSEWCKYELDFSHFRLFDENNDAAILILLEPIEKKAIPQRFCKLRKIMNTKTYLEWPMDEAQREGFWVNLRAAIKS", "test": "Stimulated release of TNF-α from differentiated THP-1 cells", "format": "cell-based", "conditions": "text comment on Figure 3 data, compared with diprovocim-1"}, "TLR2": {"biological_target": "TLR2 (Homo sapiens, UniProt O60603+Q15399)", "sequence (O60603 21-784)": "as above", "sequence (Q15399 25-786)": "as the sequence (Q15399 25-786) above", "format": "cell-based", "conditions": "5 nM; anti-TLR2 20 μg/mL, 1 h pretreatment", "procedure,_shortened": "(§1)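 THP-1 cells PMA-differentiated (100 nM, 24 h) then rested 24 h in fresh RPMI/10% FBS. Cells pretreated 1 h with neutralizing anti-TLR1, anti-TLR2 or anti-TLR6 (20 μg/mL) before stimulation with 5 nM test compound; no-antibody wells as control. TNF-α release was the read-out.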"}, "TLR4": {"system": "TLR4", "format": "cell-based, mouse", "conditions": "500 nM, diprovocim-X versus diprovocim-1"}, "TLR1": {"biological_target": "TLR1 (Homo sapiens, UniProt O60603+Q15399)", "sequence (Q15399 25-786)": "as above", "sequence (O60603 21-784)": "as the sequence (O60603 21-784) above", "format": "cell-based", "conditions": "5 nM; anti-TLR1 20 μg/mL, 1 h pretreatment", "procedure,_shortened": "as §1"}}}
{"smiles": "O=C(N[C@H]1C[C@@H]1c1ccccc1)[C@@H]1CN(C(=O)c2ccc(C(=O)N3C[C@@H](C(=O)N[C@H]4C[C@@H]4c4ccccc4)[C@H](C(=O)N[C@H]4C[C@@H]4c4ccccc4)C3)cc2)C[C@H]1C(=O)N[C@H]1C[C@@H]1c1ccccc1", "note": "[compound 1]", "values": [{"measurement": "adjuvant activity in mice", "setting": "[1]", "value": "effective adjuvant"}, {"measurement": "tumor response, B16-OVA", "setting": "[2]", "value": "eradicated tumors"}, {"measurement": "adjuvant activity in mice", "setting": "[3]", "value": "comparable adjuvant activity"}, {"measurement": "OVA-specific circulating antibodies (IgG, IgG1, IgG2b)", "setting": "[4]", "value": "strong responses"}]}
{"smiles": "CC(C)(C)OC(=O)NCCCCCCCCCCCCNC(=O)[C@@H]1CN(C(=O)c2ccc(C(=O)N3C[C@@H](C(=O)N[C@H]4C[C@@H]4c4ccccc4)[C@H](C(=O)N[C@H]4C[C@@H]4c4ccccc4)C3)cc2)C[C@H]1C(=O)N[C@H]1C[C@@H]1c1ccccc1", "note": "[compound 17, tert-Butyl (12-((3S,4S)-1-(4-((3S,4S)-3,4-bis(((1S,2R)-2-phenylcyclopropyl)carbamoyl)-pyrrolidine-1-carbonyl)benzoyl)-4-(((1S,2R)-2-phenylcyclopropyl)carbamoyl)pyrrolidine-3-carboxamido)dodecyl)carbamate]", "values": [{"measurement": "murine efficacy/activity in words", "setting": "mTLR1/TLR2", "value": "did not display this increased or improved murine activity"}]}
{"smiles": "C#CCCCCCCCCCCCCNC(=O)[C@@H]1CN(C(=O)c2ccc(C(=O)N3C[C@@H](C(=O)N[C@H]4C[C@@H]4c4ccccc4)[C@H](C(=O)N[C@H]4C[C@@H]4c4ccccc4)C3)cc2)C[C@H]1C(=O)N[C@H]1C[C@@H]1c1ccccc1", "note": "[compound 19, (3S,4S)-1-(4-((3S,4S)-3,4-Bis(((1S,2R)-2-phenylcyclopropyl)carbamoyl)pyrrolidine-1-carbonyl)-benzoyl)-N^3-((1S,2R)-2-phenylcyclopropyl)-N^4-(tetradec-13-yn-1-yl)pyrrolidine-3,4-dicarboxamide]", "values": [{"measurement": "response efficacy in words", "setting": "hTLR1/TLR2", "value": "small improvement in the response efficacy"}]}
{"smiles": "O=C(NCCCCCCCCc1ccc(O)cc1)[C@@H]1CN(C(=O)c2ccc(C(=O)N3C[C@@H](C(=O)N[C@H]4C[C@@H]4c4ccccc4)[C@H](C(=O)N[C@H]4C[C@@H]4c4ccccc4)C3)cc2)C[C@H]1C(=O)N[C@H]1C[C@@H]1c1ccccc1", "note": "[compound 26, (3S,4S)-1-(4-((3S,4S)-3,4-Bis(((1S,2R)-2-phenylcyclopropyl)carbamoyl)pyrrolidine-1-carbonyl)-benzoyl)-N^3-(8-(4-hydroxyphenyl)octyl)-N^4-((1S,2R)-2-phenylcyclopropyl)pyrrolidine-3,4-dicarboxamide]", "values": [{"measurement": "murine efficacy/activity in words", "setting": "mTLR1/TLR2", "value": "substantial increase in efficacy"}]}
{"smiles": "Nc1ccc(CCCCCCCCNC(=O)[C@@H]2CN(C(=O)c3ccc(C(=O)N4C[C@@H](C(=O)N[C@H]5C[C@@H]5c5ccccc5)[C@H](C(=O)N[C@H]5C[C@@H]5c5ccccc5)C4)cc3)C[C@H]2C(=O)N[C@H]2C[C@@H]2c2ccccc2)cc1", "note": "[compound 27, (3S,4S)-N^3-(8-(4-Aminophenyl)octyl)-1-(4-((3S,4S)-3,4-bis(((1S,2R)-2-phenylcyclopropyl)-carbamoyl)pyrrolidine-1-carbonyl)benzoyl)-N^4-((1S,2R)-2-phenylcyclopropyl)pyrrolidine-3,4-dicarboxamide]", "values": [{"measurement": "murine efficacy/activity in words", "setting": "mTLR1/TLR2", "value": "substantial increase in efficacy"}]}
{"smiles": "CC(C)(C)OC(=O)NCC(=O)OCCCCCCCCCCCCNC(=O)[C@@H]1CN(C(=O)c2ccc(C(=O)N3C[C@@H](C(=O)N[C@H]4C[C@@H]4c4ccccc4)[C@H](C(=O)N[C@H]4C[C@@H]4c4ccccc4)C3)cc2)C[C@H]1C(=O)N[C@H]1C[C@@H]1c1ccccc1", "note": "[compound 35, 12-((3S,4S)-1-(4-((3S,4S)-3,4-Bis(((1S,2R)-2-phenylcyclopropyl)carbamoyl)-pyrrolidine-1-carbonyl)benzoyl)-4-(((1S,2R)-2-phenylcyclopropyl)carbamoyl)-pyrrolidine-3-carboxamido)dodecyl-2-((tert-butoxycarbonyl)amino)acetate]", "values": [{"measurement": "fold more active than diprovocim-1", "setting": "mTLR1/TLR2; EC50 compared with diprovocim-1", "value": 2, "unit": "fold"}, {"measurement": "dependence of TNF-α release on TLR2", "setting": "TLR2", "value": "dependent"}, {"measurement": "efficacy as a TNF inducer in mouse macrophage cultures", "setting": "TLR4", "value": "greater efficacy"}, {"measurement": "adjuvant activity in mice", "setting": "[3]", "value": "matching or surpassing the in vivo activity of diprovocim-1"}, {"measurement": "OVA-specific circulating antibodies (IgG, IgG1, IgG2b)", "setting": "[4]", "value": "strong responses"}, {"measurement": "dependence of TNF-α release on TLR1", "setting": "TLR1", "value": "dependent"}]}
{"smiles": "CC(C)(C)OC(=O)NCCOCCOCCOCCOCCC(=O)OCCCCCCCCCCCCNC(=O)[C@@H]1CN(C(=O)c2ccc(C(=O)N3C[C@@H](C(=O)N[C@H]4C[C@@H]4c4ccccc4)[C@H](C(=O)N[C@H]4C[C@@H]4c4ccccc4)C3)cc2)C[C@H]1C(=O)N[C@H]1C[C@@H]1c1ccccc1", "note": "[compound 55, 12-((3S,4S)-1-(4-((3S,4S)-3,4-Bis(((1S,2R)-2-phenylcyclopropyl)carbamoyl)pyrrolidine-1-carbonyl)benzoyl)-4-(((1S,2R)-2-phenylcyclopropyl)carbamoyl)pyrrolidine-3-carboxamido)-dodecyl 2,2-dimethyl-4-oxo-3,8,11,14,17-pentaoxa-5-azaicosan-20-oate]", "values": [{"measurement": "murine efficacy/activity in words", "setting": "mTLR1/TLR2", "value": "modest increase in the efficacy"}]}
